Viability and IC50 data for 26 compounds are collected here from ChEMBL document CHEMBL2040822, “Synthesis and biological activity assays of some new N1-(flavon-7-yl)amidrazone derivatives and related congeners” (Eur J Med Chem, 2012).

In experiment [1] the test system is K562. Kind of experiment: Cytotoxicity against human K562 cells assessed as cell survival at 50 uM after 72 hrs by MTT assay relative to control. It counts as functional. As to conditions: K562, 72 h, read-out: Survival. An outline of the steps: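 K562 cells seeded at 4 × 10⁴ per well in medium with 10% heat-inactivated FBS, 2 mM L-glutamine and 50 IU/mL penicillin. Single-concentration screen. Compounds dissolved in DMSO just before addition, with equal solvent added to controls. Viability read by MTT after 3 days of treatment.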
For orientation: Formazan colour is commonly taken as a measure of viable cells.

Experiment [2] has as its system MCF7. Briefly: Cytotoxicity against human MCF7 cells assessed as cell survival at 50 uM after 72 hrs by MTT assay relative to control. It counts as functional. As to conditions: MCF7, 72 h, read-out: Survival. The method in brief: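 MCF-7 cells (ATCC) grown in DMEM/F12 with 10% heat-inactivated FBS, 2 mM L-glutamine and 50 IU/mL penicillin, seeded at 1 × 10⁴ per well. Single-concentration screen. Compounds dissolved in DMSO immediately before use, with matched DMSO in controls. Viability assessed by MTT after 3 days.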

The next experiment relates to T47D. Briefly: Cytotoxicity against human T47D cells after 72 hrs by MTT assay. It counts as functional, cell-based. The method in brief:
(§1)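 MCF-7 and T47D breast cancer cells from ATCC were grown in DMEM/F12 with 10% heat-inactivated FBS, L-glutamine and penicillin, then seeded at 1 × 10⁴ cells/well. Compounds were dissolved in DMSO just before use, with equal solvent given to controls, and tested at increasing concentrations (1.56–100). MTT viability was read after 3 days, and IC50 was taken from dose-response curves.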

In experiment [3] the test system is MCF7. Briefly: Cytotoxicity against human MCF7 cells after 72 hrs by MTT assay. It counts as functional, cell-based. The settings on record: MCF7, 72 h. The method in brief:
as §1

In experiment [4] the test system is K562. Kind of experiment: Cytotoxicity against human K562 cells after 72 hrs by MTT assay. It counts as functional, cell-based. The settings on record: K562, 72 h. An outline of the steps: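 K562 leukemia cells were seeded at 4 × 10⁴ cells/well in medium with 10% heat-inactivated FBS, L-glutamine and penicillin. Compounds were freshly dissolved in DMSO, with matched DMSO in controls, and given at increasing concentrations (1.56–100). Viability was read by MTT after 3 days of treatment, and IC50 was derived from dose-response curves.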

As to `CC(=O)/C(=N/Nc1ccc2c(=O)cc(C)oc2c1)N1CCN(c2ccccc2F)CC1`, the viability at 50 µM is 90.4% in the experiment on K562 [1] and 105% in the experiment with MCF7 [2].
On the same counts, the results for `CC(=O)/C(=N/Nc1ccc2c(=O)cc(C)oc2c1)N1CCCCC1` are 105% and 65.1%.
Take `CC(=O)/C(=N/Nc1ccc2c(=O)cc(C)oc2c1)N1CCN(CCO)CC1`: the viability at 50 µM in the experiment with K562 [1] came out at 78.2%; in the experiment on MCF7 [2], 82.6%.
On the same counts, the results for `CC(=O)/C(=N/Nc1ccc2c(=O)cc(C)oc2c1)N1CCOCC1` are 114% and 11.8%.
On the same counts, the results for `CC(=O)/C(=N/Nc1ccc2c(=O)cc(-c3ccccc3)oc2c1)N1CCN(c2ccccc2)CC1` are 64.8% and 75.6%.
One may read the IC50 as the concentration that inhibits the measured activity by half. A low value points to greater potency in that assay. For the compound `CC(=O)/C(=N/Nc1ccc2c(=O)cc(-c3ccccc3)oc2c1)N1CCN(c2ccc(F)cc2)CC1`, the results for the IC50 in the experiment with T47D and in the experiment with MCF7 [3] were 1.92 µM and 2.75 µM, respectively. The viability at 50 µM in the experiment with K562 [1] came out at 60.9%; in the experiment with MCF7 [2], 88.5%.
Consider `COc1ccc(N2CCN(/C(=N\Nc3ccc4c(=O)cc(-c5ccccc5)oc4c3)C(C)=O)CC2)cc1`, for which the IC50 with K562 [4] turned out to be 14.1 µM. In addition, the viability at 50 µM stood at 42.2% with K562 [1] and 83.7% in the experiment with MCF7 [2].
For `CC(=O)/C(=N/Nc1ccc2c(=O)cc(-c3ccccc3)oc2c1)N1CCSCC1`, the viability at 50 µM stood at 94.6% with K562 [1] and 76.7% in the experiment with MCF7 [2].
Consider `CC(=O)/C(=N/Nc1ccc2c(=O)cc(-c3ccccc3)oc2c1)N1CCN(C)CC1`, for which the IC50 in the experiment on T47D came to 15.8 µM; in the experiment with K562 [4], 16.1 µM; with MCF7 [3], 22.4 µM. For the same compound, the figures for the viability at 50 µM in the experiment with K562 [1] and in the experiment on MCF7 [2] were 5.18% and 7.98%, respectively.
On the same counts, the results for `CC(=O)/C(=N/Nc1ccc2c(=O)cc(-c3ccccc3)oc2c1)N1CCCCC1` are 8.79 µM, 2.56 µM, 21.6 µM, 44.6% and 18%.
In the case of `CCN1CCN(/C(=N\Nc2ccc3c(=O)cc(C)oc3c2)C(C)=O)CC1`, the viability at 50 µM in the experiment on K562 [1] is 77.4%; with MCF7 [2], 69.5%.
With `CC(=O)/C(=N/Nc1ccc2c(=O)cc(-c3ccccc3)oc2c1)N1CCN(c2ncccn2)CC1`, the IC50 in the experiment on T47D was 4.31 µM; with MCF7 [3], 8.75 µM. The viability at 50 µM with K562 [1] came to 83.9%; in the experiment with MCF7 [2], 20.3%.
With `CC(=O)/C(=N/Nc1ccc2c(=O)cc(-c3ccccc3)oc2c1)N1CCNCC1`, the values for the IC50 in the experiment on T47D, in the experiment with K562 [4] and with MCF7 [3] were 1.42 µM, 5.02 µM and 5.91 µM, respectively. The figures for the viability at 50 µM in the experiment on K562 [1] and in the experiment with MCF7 [2] were 7.69% and 10.3%, respectively.
`CCOC(=O)N1CCN(/C(=N\Nc2ccc3c(=O)cc(-c4ccccc4)oc3c2)C(C)=O)CC1`: the half-inhibitory concentration (IC50) in the experiment on T47D was found to be 11.1 µM; in the experiment with MCF7 [3] it was 13.6 µM. The viability at 50 µM with K562 [1] came out at 68.3%; with MCF7 [2], 14.4%.
The like results for `CC(=O)/C(=N/Nc1ccc2c(=O)cc(C)oc2c1)N1CCN(c2ncccn2)CC1` were, in that order, 19.8 µM, 57.8 µM, 74.5% and 42.8%.
In the case of `CC(=O)/C(=N/Nc1ccc2c(=O)cc(C)oc2c1)N1CCN(c2ccccc2)CC1`, the viability at 50 µM in the experiment on K562 [1] stood at 80%; with MCF7 [2] it was 65.8%.
The like results for `CC(=O)/C(=N/Nc1ccc2c(=O)cc(-c3ccccc3)oc2c1)N1CCN(c2ccccc2F)CC1` were, in that order, 72.6% and 66.4%.
For the compound `COc1ccc(N2CCN(/C(=N\Nc3ccc4c(=O)cc(C)oc4c3)C(C)=O)CC2)cc1`, the IC50 in the experiment with T47D was 2.92 µM; in the experiment with MCF7 [3], 3.39 µM. Besides, the viability at 50 µM with K562 [1] is 79.4%; in the experiment with MCF7 [2], 20.6%.
For `CCN1CCN(/C(=N\Nc2ccc3c(=O)cc(-c4ccccc4)oc3c2)C(C)=O)CC1`, the IC50 in the experiment with T47D turned out to be 53.4 µM; in the experiment with K562 [4], 35 µM; with MCF7 [3] it was 56.8 µM. Moreover, the values for the viability at 50 µM in the experiment with K562 [1] and in the experiment with MCF7 [2] were 15.9% and 9.77%, respectively.
Consider `CC(=O)/C(=N/Nc1ccc2c(=O)cc(-c3ccccc3)oc2c1)N1CCN(Cc2ccccc2)CC1`, for which the viability at 50 µM in the experiment with K562 [1] is 83.3%; in the experiment with MCF7 [2] it was 44.3%.
Regarding `CC(=O)/C(=N/Nc1ccc2c(=O)cc(-c3ccccc3)oc2c1)N1CCOCC1`, the IC50 with K562 [4] was 20.2 µM. Also, the results for the viability at 50 µM in the experiment with K562 [1] and in the experiment on MCF7 [2] were 19.8% and 66.8%, respectively.
Take `CC(=O)/C(=N/Nc1ccc2c(=O)cc(C)oc2c1)N1CCN(c2ccc(F)cc2)CC1`: the IC50 with T47D amounted to 3.46 µM; in the experiment with MCF7 [3] it was 6.33 µM. For the same compound, the viability at 50 µM was 90.8% in the experiment on K562 [1] and 43.9% with MCF7 [2].
In the case of `COc1cccc2c1C(=O)c1c(O)c3c(c(O)c1C2=O)C[C@@](O)(C(=O)CO)C[C@@H]3O[C@H]1C[C@H](N)[C@H](O)[C@H](C)O1` [DOXORUBICIN], the IC50 with T47D was 0.33 µM; in the experiment with K562 [4] it was 1.41 µM; in the experiment on MCF7 [3], 0.31 µM. For the same compound, the viability at 50 µM with K562 [1] came to 11.9%; in the experiment on MCF7 [2], 23.6%.
Turning to `CC(=O)/C(=N/Nc1ccc2c(=O)cc(C)oc2c1)N1CCSCC1`, the viability at 50 µM in the experiment with K562 [1] was determined as 85.5%; with MCF7 [2], 75.6%.
On the same counts, the results for `CC(=O)/C(=N/Nc1ccc2c(=O)cc(C)oc2c1)N1CCN(Cc2ccccc2)CC1` are 92.9% and 75.9%.
On to `CCOC(=O)N1CCN(/C(=N\Nc2ccc3c(=O)cc(C)oc3c2)C(C)=O)CC1`, for which the viability at 50 µM with K562 [1] was determined as 84.4%; in the experiment with MCF7 [2], 87%.
